From ChEMBL document CHEMBL1833913, “Structure-activity relationship study of pyridazine derivatives as glutamate transporter EAAT2 activators” (Bioorg Med Chem Lett, 2011)
Calls of active or inactive are those of the source. The calls are words filed in the database; no cut-off is given here.

Columns and labels:
Astrocyte [1] = assay: Increase of EAAT2 expression in mouse primary astrocytes at 10 uM after 4 hrs by Western blot analysis relative to control; assay type: functional
Method in brief: (§1)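 PA-EAAT2 cells (primary astrocyte line stably expressing EAAT2 mRNA) were incubated with compound at 10 μM for 4 h or 24 h. Cells were then harvested and EAAT2 protein measured by Western blot. Results are given as fold increase over DMSO control.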

Astrocyte [2] = assay: Increase of EAAT2 expression in mouse primary astrocytes at 10 uM after 24 hrs by Western blot analysis relative to control; assay type: functional; method in brief: as §1
Astrocyte [3] = assay: Increase of EAAT2 expression in mouse primary astrocytes at 10 uM after 24 hrs by Western blot analysis relative to GAPDH protein expression; assay type: functional
Method in brief: (§2)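 PA-EAAT2 cells (primary astrocyte line stably expressing EAAT2 mRNA) were exposed for 24 h to a 6-point series (0.1, 0.3, 1.0, 5.0, 10.0, 30.0 μM). EAAT2 protein was measured by Western blot and normalised separately to β-actin or GAPDH. Fold increase and EC50 were derived from the dose-response. Values are means of four separate experiments.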

Astrocyte [4] = assay: Increase of EAAT2 expression in mouse primary astrocytes after 24 hrs by Western blot analysis relative to GAPDH protein expression; assay type: functional, cell-based; method in brief: as §2
Astrocyte [5] = assay: Increase of EAAT2 expression in mouse primary astrocytes after 24 hrs by Western blot analysis relative to beta-actin protein expression; assay type: functional, cell-based; method in brief: as §2
Astrocyte [6] = assay: Increase of EAAT2 expression in mouse primary astrocytes at 10 uM after 24 hrs by Western blot analysis relative to beta-actin protein expression; assay type: functional; method in brief: as §2
Astrocyte [7] = assay: Increase of EAAT2 expression in mouse primary astrocytes at 1 uM after 24 hrs by Western blot analysis relative to GAPDH protein expression; assay type: functional; method in brief: as §2
Astrocyte [8] = assay: Increase of EAAT2 expression in mouse primary astrocytes at 1 uM after 24 hrs by Western blot analysis relative to beta-actin protein expression; assay type: functional; method in brief: as §2
Astrocyte [9] = assay: Increase of EAAT2 expression in mouse primary astrocytes at <5 uM after 24 hrs by Western blot analysis relative to control; assay type: functional

| SMILES | fold change (FC) (Astrocyte [1]) | fold change (FC) (Astrocyte [2]) | fold change (FC) (Astrocyte [3]) | EC50 (Astrocyte [4]) [nM] | EC50 (Astrocyte [5]) [nM] | fold change (FC) (Astrocyte [6]) | fold change (FC) (Astrocyte [7]) | fold change (FC) (Astrocyte [8]) | fold change (FC) (Astrocyte [9]) |
| --- | --- | --- | --- | --- | --- | --- | --- | --- | --- |
| Cc1ccccc1CCSc1ccc(-c2ccccn2)nn1 | 1.2 | 2.8 |  |  |  |  |  |  |  |
| Clc1ccccc1CSc1ccc(-c2ccncc2)nn1 | 1.5 | 1.7 |  |  |  |  |  |  |  |
| CCCNC(=O)c1ccc(-c2ccccn2)nn1 | inactive | 1.2 |  |  |  |  |  |  |  |
| Fc1ccc(COc2ccc(-c3ccccn3)nn2)c(F)c1 | inactive | 2.3 |  |  |  |  |  |  |  |
| Cc1ccccc1CSc1ccc(-c2ccccn2)nn1 | 1.7 | 3.5 | 3.1 | 1800 | 2600 | 3.5 | 1 | 1 |  |
| Cc1ccc(CSc2ccc(-c3ccccn3)nn2)cc1 | 2.1 | 2.6 |  |  |  |  |  |  |  |
| Fc1ccc(CSc2ccc(-c3ccccn3)nn2)cc1 | 2.5 | 2.6 |  |  |  |  |  |  |  |
| Clc1cccc(CSc2ccc(-c3ccccn3)nn2)c1 | 2.1 | 4.1 | 3.8 | 500 | 1700 | 4.1 | 4.2 | 4 |  |
| Cc1cccc(CSc2ccc(-c3ccccn3)nn2)c1 | 2 | 2.8 |  |  |  |  |  |  |  |
| O=S(=O)(Cc1c(F)cccc1Cl)c1ccc(-c2ccccn2)nn1 | 1.4 | 2.8 |  |  |  |  |  |  |  |
| c1ccc(CSc2ccc(-c3ccccn3)nn2)cc1 | 1.3 | 3 |  |  |  |  |  |  |  |
| Fc1cccc(Cl)c1CSc1ccc(-c2ccncc2)nn1 | inactive | 1.9 |  |  |  |  |  |  |  |
| Fc1cccc(Cl)c1CCSc1ccc(-c2ccccn2)nn1 | 1.9 | 6.7 | 5.3 | 3300 | 3300 | 6.7 | 1.2 | 1.2 | >6 |
| CC(Oc1ccc(-c2ccccn2)nn1)c1c(F)cccc1Cl (stereo not drawn) | 1.6 | 3 |  |  |  |  |  |  |  |
| Clc1ccc(CSc2ccc(-c3ccccn3)nn2)c(Cl)c1 | 1.8 | inactive |  |  |  |  |  |  |  |
| Clc1ccccc1CSc1ccc(-c2ccccn2)nn1 | 2.1 | 4 | 4.5 | 3200 | 3300 | 4 | 1.6 | 1.1 |  |
| Cc1ccc(CSc2ccc(-c3ccncc3)nn2)cc1 | 1.3 | 2.4 |  |  |  |  |  |  |  |
| O=S(=O)(Cc1ccccc1Cl)c1ccc(-c2ccccn2)nn1 | 1.6 | inactive |  |  |  |  |  |  |  |
| Fc1cc(F)c(CSc2ccc(-c3ccccn3)nn2)c(F)c1 | 1.6 | 2.4 |  |  |  |  |  |  |  |
| Fc1cccc(Cl)c1CSc1ccc(-c2cccnc2)nn1 | inactive | 2.3 |  |  |  |  |  |  |  |
| Cc1ccc(CSc2ccc(-c3ccccn3)nn2)c(C)c1 | 1.9 | 6.4 | 6 | 1800 | 2700 | 6.4 | 2.2 | 2 | >6 |
| Cc1cccc(C)c1COc1ccc(-c2ccccn2)nn1 | 2.1 | 3.2 |  |  |  |  |  |  |  |
| Cc1ccccc1CNC(=O)c1ccc(-c2ccccn2)nn1 | inactive | 1.4 |  |  |  |  |  |  |  |
| Cc1ccccc1CSc1ccc(-c2ccccn2)cn1 | 1.3 | inactive |  |  |  |  |  |  |  |
| Clc1ccccc1CSc1ccc(-c2cccnc2)nn1 | 1.2 | 1.2 |  |  |  |  |  |  |  |
| Sc1ccc(-c2ccccn2)nn1 | inactive | 2 |  |  |  |  |  |  |  |
| Cc1ccc(COc2ccc(-c3ccccn3)nn2)c(C)c1 | inactive | 2 |  |  |  |  |  |  |  |

| SMILES | fold change (FC) (Astrocyte [1]) | fold change (FC) (Astrocyte [2]) | fold change (FC) (Astrocyte [3]) | EC50 (Astrocyte [4]) [nM] | EC50 (Astrocyte [5]) [nM] | fold change (FC) (Astrocyte [6]) | fold change (FC) (Astrocyte [7]) | fold change (FC) (Astrocyte [8]) | fold change (FC) (Astrocyte [9]) |
| --- | --- | --- | --- | --- | --- | --- | --- | --- | --- |
| Fc1ccc(Sc2ccc(-c3ccccn3)nn2)c(Cl)c1 | 1.3 | 2.5 |  |  |  |  |  |  |  |
| Fc1cccc(Cl)c1COc1ccc(-c2ccccn2)nn1 | 1.1 | 2.9 |  |  |  |  |  |  |  |
| Cc1ccc(-c2ccc(SCc3c(F)cccc3Cl)nn2)cc1 | 1.2 | 2.3 |  |  |  |  |  |  |  |
| Fc1cccc(F)c1CSc1ccc(-c2ccccn2)nn1 | 2.1 | 2.2 |  |  |  |  |  |  |  |
| Fc1cccc(Cl)c1CCOc1ccc(-c2ccccn2)nn1 | 2.2 | 3.1 |  |  |  |  |  |  |  |
| Cc1ccccc1COc1ccc(-c2ccccn2)nc1 | 1.5 | inactive |  |  |  |  |  |  |  |
| Clc1ccc(Cl)c(CSc2ccc(-c3ccccn3)nn2)c1 | 1.4 | 2.5 |  |  |  |  |  |  |  |
| Cc1ccccc1CSc1ccc(-c2ccccc2)nn1 | 1.1 | 2 |  |  |  |  |  |  |  |
| Clc1ccccc1CCSc1ccc(-c2ccccn2)nn1 | 1.7 | 4.8 | 4.5 | 5100 | 4700 | 4.8 | 1 | 1 |  |
| Cc1cc(C)c(CSc2ccc(-c3ccccn3)nn2)c(C)c1 | 1.7 | 4.7 | 4.8 | 2100 | 2400 | 4.7 | 1.6 | 1.5 |  |
| Fc1ccc(CSc2ccc(-c3ccccn3)nn2)c(F)c1 | 2.4 | 3.8 | 3.7 | 2600 | 2600 | 3.8 | 1 | 1 |  |
| Oc1ccc(-c2ccccn2)nn1 | 1.5 | 1.6 |  |  |  |  |  |  |  |
| Cc1ccccc1COc1ccc(-c2ccccn2)nn1 | 2 | 2.5 |  |  |  |  |  |  |  |
| Cc1ccccc1CSc1ccc(-c2cccnc2)nn1 | 1.5 | inactive |  |  |  |  |  |  |  |
| c1ccc(-c2ccc(SC3CCCc4ccccc43)nn2)nc1 (stereo not drawn) | inactive | 5.3 | 4.5 | 1700 | 1900 | 5.3 | 2.8 | 2.4 |  |
| CCSc1ccc(-c2ccccn2)nn1 | 1.6 | 1.9 |  |  |  |  |  |  |  |
| Fc1cccc(Cl)c1CSc1ccc(-c2ccccn2)nn1 | inactive | 2 |  |  |  |  |  |  |  |
| c1ccc(CSc2ccc(-c3ccccn3)cc2)cc1 | 1.2 | 1.1 |  |  |  |  |  |  |  |
| Clc1cccc(Cl)c1CSc1ccc(-c2ccccn2)nn1 | 1.5 | 3.9 | 3.5 | 500 | 500 | 3.9 | 3.5 | 3 |  |
| Cc1ccccc1CS(=O)(=O)c1ccc(-c2ccccn2)nn1 | 2.3 | 1.1 |  |  |  |  |  |  |  |
| Fc1ccc(CSc2ccc(-c3ccccn3)nn2)c(Cl)c1 | 1.6 | 1.7 |  |  |  |  |  |  |  |
| Cc1cccc(C)c1CSc1ccc(-c2ccccn2)nn1 | inactive | 6.5 | 6.4 | 2400 | 2600 | 6.5 | 2 | 2 | >6 |
| Cc1ccccc1CNc1ccc(-c2ccccn2)nn1 | 1.7 | 2.6 |  |  |  |  |  |  |  |
| Fc1ccccc1CSc1ccc(-c2ccccn2)nn1 | 2.2 | 3.1 |  |  |  |  |  |  |  |
| Cc1ccc(Sc2ccc(-c3ccccn3)nn2)c(C)c1 | 1.2 | 2.2 |  |  |  |  |  |  |  |
| CC(Sc1ccc(-c2ccccn2)nn1)c1c(F)cccc1Cl (stereo not drawn) | 1.7 | 5.5 | 5.2 | 2400 | 3900 | 5.5 | 1.8 | 1.5 |  |
| Clc1cccc(CSc2ccc(-c3ccccn3)nn2)c1Cl | inactive | 2.4 |  |  |  |  |  |  |  |
